The list is not random: actives were taken first. Their share in the collection is about 3%.
SENP6 block: SENP6 protease inhibition. Recombinant SENP6 catalytic domain, aminoluciferin luminescence. inhibition, % at 10 µM. actives 1.8% (n = 330,000). AID 2599;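 active = inhibition above about 50% at the single tested dose, limit read from the data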;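 note: plate controls were DMSO wells with enzyme for no effect and DMSO wells lacking enzyme for full effect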
Apaf-1 inh: human Apaf-1 inhibition; actives 0.71% (n = 330,000); inhibition, % at 20 µM; AID 489030; reconstituted apoptosome caspase-3 activity, DEVD-Rh110 fluorescence; O14727; active = inhibition of at least 40% at 20 µM;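 note: plate controls were DMSO wells for no effect and DEVD-CHO caspase inhibitor wells for full effect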
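Material: reconstituted apoptosome with Apaf-1, cytochrome c, caspase-9, procaspase-3, dATP. Technique: Rh110 fluorescence intensity. Buffer or medium: pH 7.5 Hepes buffer with CHAPS, BSA, DTT. Times: 30 min plus 50 min, RT.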
SENP7 block: blocks the human protease SENP7; actives 1.5% (n = 330,000); inhibition, % at 5 µM; recombinant SENP7, Z-RLRGG-aminoluciferin luminescence, 40 min;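 active = inhibition above about 50% at the single test dose, limit read from the data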;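 note: plate controls were DMSO with enzyme for no effect and no enzyme buffer wells for full effect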
SENP8 block-1: blocks human SENP8 cleavage of Nedd8 substrate; AID 602440; actives 0.64% (n = 360,000); recombinant SENP8, Nedd8 substrate fluorescence; inhibition, % at 20 µM; Q96LD8; in the data active = inhibition mostly above about 40%, no sharp cut-off; inactive = mostly below about 27%
Target sequence (Q96LD8 whole entry, looked up): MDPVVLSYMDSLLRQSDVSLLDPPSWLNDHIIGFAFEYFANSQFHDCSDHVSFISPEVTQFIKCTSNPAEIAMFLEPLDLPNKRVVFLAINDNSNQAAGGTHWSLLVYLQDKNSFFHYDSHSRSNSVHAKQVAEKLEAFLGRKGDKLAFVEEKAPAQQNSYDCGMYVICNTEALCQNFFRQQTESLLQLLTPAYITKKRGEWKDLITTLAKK
UBC13 polyUb: human UBC13 polyubiquitination inhibition; UBC13 polyubiquitin chain formation, TR-FRET; inhibition, % at 20 µM; actives 0.47% (n = 330,000); in the data active = inhibition above about 45%, passing the limit was not always enough; inconclusive = no clear call, values can overlap the other calls
Target sequence (P61088 whole entry, looked up): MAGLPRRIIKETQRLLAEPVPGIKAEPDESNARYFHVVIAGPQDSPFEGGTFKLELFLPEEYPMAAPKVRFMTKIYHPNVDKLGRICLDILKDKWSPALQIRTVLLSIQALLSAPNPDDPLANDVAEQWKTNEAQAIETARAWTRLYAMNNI
SENP8 block-2: blocks the human protease SENP8; AID 2540; Q96LD8; inhibition, % at 10 µM; purified SENP8, Z-RLRGG-aminoluciferin cleavage, luminescence; actives 1.2% (n = 330,000); in the data active = inhibition above about 50%
Apaf-1 inh conf2: confirmation of Apaf-1 inhibitors | shares compounds with Apaf-1 inh | inhibition, % at 20 µM | AID 504614 | actives 25% (n = 1,800) | reconstituted apoptosome, caspase-3 DEVD-Rh110 fluorescence;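 active = mean inhibition of at least 40% at 20 µM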;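 note: plate controls were DMSO wells for no effect and DEVD-CHO caspase inhibitor control wells for full effect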
Rh110 quench: interferes with Rh110 fluorescence, flagging false Apaf-1 inhibitors; shares compounds with Apaf-1 inh; Rh110 fluorescence interference, quenched caspase reaction; activation (fluorescence interference), % at 20 µM; 1,800 tested, under 10 active; AID 504615;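 active = signal rise of 40% or more at 20 µM, treated as a fluorescence artifact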
Apaf1 inh interf: shows fluorescence interference in the Apaf-1 inhibitor assay format. fluorescence interference counterscreen, Apaf-1 assay format. IC50, µM. 460 tested, under 10 active. shares compounds with Apaf-1 inh; call rule not given here
* hit, by the source's call; i = inactive; ? = inconclusive; . = not tested or not shown.

SMILES	SENP6 block	Apaf-1 inh	SENP7 block	SENP8 block-1	UBC13 polyUb	SENP8 block-2	Apaf-1 inh conf2	Rh110 quench	others
CC(=O)c1ccc(N2CCN(S(=O)(=O)c3ccc4c5c3CC(=O)N5CC(C)S4)CC2)cc1 (centres undefined)	14	56*	18	-109	-15	6	42*	6	Apaf1 inh interf=>100
CN(C)C(=O)c1ccc(NC(=O)COc2cccc(Oc3ccccc3)c2)cc1	2	61*	5	8	32	-4	35	5
CCc1nnc(NC(=O)c2ccc(S(=O)(=O)N3CCCCC3)cc2)s1	-38	55*	-13	4	-1	-6	16	2
Cc1cccc(NC2=C(NC(=O)c3ccccc3)C(=O)c3ccccc3C2=O)c1	43	73*	17	76*	-138	18	58*	11	Apaf1 inh interf=>100
C/C(=N\NS(=O)(=O)c1ccc(C(C)(C)C)cc1)c1ccccc1	-22	24	-13	7	-7	-6	.	.
CCCC1(c2ccccc2)NC(=O)N(CC(=O)Nc2cc(S(=O)(=O)N3CCOCC3)ccc2Cl)C1=O (centres undefined)	-27	1	-15	-36	-14	-2	.	.
Cc1ccc(CNc2ccc(O)cc2)cc1	48	94*	5	72*	-39	44	11	7
COC(=O)c1ccccc1NC1=C/C(=N\S(=O)(=O)c2ccc(C(=O)O)cc2)c2ccccc2C1=O	73*	95*	24	-20	-128	90*	97*	4	Apaf1 inh interf=>100
CC(Oc1ccc(Br)cc1)C(=O)NCC(C)(C)N1CCOCC1 (centres undefined)	-3	47*	3	17	7	3	34	-1
COc1ccc(N=C2C(=Nc3ccc(OC)cc3)N(c3ccc(OC)cc3)C(=S)N2c2ccccc2)cc1	-10	75*	-2	-134	-8	-1	7	9
Cn1nc(C(=O)O)c(=O)n(C)c1=O	.	.	.	19	.	.	.	.
COC(=O)CCC(=O)OC1(C)C(=O)C=C2C=C(C3CC3)N(CCc3ccccn3)C=C2C1=O (centres undefined)	10	53*	1	-5	-85	-9	38	4
CC1CC2(CCCCC2)N2C(=O)C(=O)c3cccc1c32 (centres undefined)	-6	41*	6	1	-11	4	41*	5	Apaf1 inh interf=>100
NC(=O)c1c(-c2ccccc2)oc2ccc(O)cc12	-6	-1	-4	-132	14	-1	.	.
O=C(COC(=O)c1cccs1)Nc1ccccc1[N+](=O)[O-]	-24	-33	-17	17	-9	-8	.	.
CCC12CCCN3CCc4c(n(c5ccccc45)C(O)(C(=O)OC)C1)C32 (centres undefined)	28	41*	8	-67	-10	8	18	0
CCOC(=O)C1(Cc2ccc(Cl)cc2)CCN(C(C)Cc2ccc(O)c(OC)c2)CC1 (centres undefined)	6	14	4	8	13	3	.	.
Cc1ccc(CN2CC(C(=O)N3CCN(S(=O)(=O)c4ccc(C)cc4C)CC3)CC2=O)cc1 (centres undefined)	-9	48*	5	14	16	-6	26	7
Cc1c(C(=O)N2CCOCC2)sc(NC(=O)c2ccccc2F)c1C#N	-9	4	-5	-6	3	-14	.	.
COC(=O)CCC(=O)OC1(C)C(=O)C=C2C=C(C3CC3)N(CCCCO)C=C2C1=O (centres undefined)	30	64*	9	32	-51	1	58*	2	Apaf1 inh interf=>100
Cc1ccccc1NC(=O)Nc1ccccc1C(N)=O	-6	-3	3	-4	-21	-5	.	.
CSCCC(NC(=O)c1ccc(Cl)cc1Cl)C(=O)N1CCCCCCC1 (centres undefined)	-7	12	-3	3	-7	10	.	.
O=C1C=C(c2ccc(OC(F)(F)F)cc2)C[C@@H](c2ccc(F)cc2)C1	-1	54*	7	22	-3	-3	18	1
CCNC(=S)N/N=C/c1cn(Cc2ccc(F)cc2)c2ccccc12	-22	12	2	-6	15	-7	.	.
O=S(=O)(Nc1ccccc1F)c1cccc(NC(=S)NCCN2CCOCC2)c1	7	-9	-1	11	5	9	.	.
SMILES	SENP6 block	Apaf-1 inh	SENP7 block	SENP8 block-1	UBC13 polyUb	SENP8 block-2	Apaf-1 inh conf2	Rh110 quench	others
COc1cccc2sc3cc(NCCCN4CCOCC4)ccc3c(=O)c12	0	13	6	-488	24	-9	.	.
Cc1cc(N2CCN(c3ccc([N+](=O)[O-])c4cccnc34)CC2)c2ccccc2n1	0	60*	5	27	-8	3	47*	2	Apaf1 inh interf=>100
O=S(=O)(NCCCSc1ccccc1)c1ccccc1F	16	11	1	12	0	-1	.	.
Cc1sc(NC(=O)c2cc(-c3ccc(Cl)cc3)nc3ccccc23)c(C(N)=O)c1C	-22	1	-15	6	-24	-7	.	.
CCOC(=O)C1(CC2CCCCO2)CCN(Cc2ccccc2-c2ccco2)CC1 (centres undefined)	-5	-10	2	4	7	-3	.	.
COc1ccc(/C=C2\SC(N)=NC2=O)cc1	10	-13	-1	-4	-4	2	.	.
O=C(CCC1CCCCC1)NCCN1C2=NC[C@@H](Cc3ccccc3)N2C[C@H]1Cc1ccc(O)cc1	-18	45*	-3	14	15	-10	14	16
COCCCNc1nc2c(c(=O)[nH]c(=O)n2C)n1CCCc1ccccc1	-16	12	-9	14	-8	-2	.	.
C/C=C(\C)C(=O)NCCN1C2=NC[C@@H](Cc3ccccc3)N2C[C@@H]1Cc1ccc(OC)cc1	1	40*	-3	14	31	-10	9	8
COc1ccc(OCC(O)Cn2c(N)nc3c2c(=O)[nH]c(=O)n3C)cc1 (centres undefined)	-10	-8	-4	30	9	3	.	.
CC(C)COc1cccc(C(=O)Nc2ccc(N3CCOCC3)cc2N2CCOCC2)c1	-13	32	1	12	1	11	.	.
O=C(O)c1cc2c(ccc3ccccc32)o1	-38	-25	-2	-23	6	-5	.	.
CCOC(=O)C1(C)C(C(=O)OC)=C(c2ccc(OC)cc2)c2ccccc2N1C(=O)OC (centres undefined)	.	21	2	-7	.	.	.	.
O=C(NC1=C(Nc2ccc(Cl)cc2)C(=O)c2ccccc2C1=O)c1ccccc1	12	54*	13	52*	-136	11	42*	-5	Apaf1 inh interf=>100
C=C(NC(C)=O)c1c(F)cccc1F	0	-7	-3	8	12	2	.	.
COc1ccc(NC(=O)Nc2ccc3c(c2)C(=O)N([C@@H](C)CO)C[C@@H](C)[C@@H](CN(C)S(=O)(=O)c2cccs2)O3)cc1	-3	10	2	-6	-3	8	.	.
O=C(Nc1ccc(OC(F)F)c(Cl)c1)[C@@H]1CCCN1C(=O)c1cccs1	-6	92*	-2	24	-1	4	11	6
